Here are results for 36 sequences from the array DNA melting data of Ke et al. (doi:10.1101/2024.01.08.574731).

The nature of data set [1]: melting temperature; fluorescence melt of hairpins on a sequencing array, two-state fit, raised by 9.35 °C to match UV melts. The note with it: sodium 0.088 M. In short, it runs like this:
(§1)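 Melting temperature and folding enthalpy were derived from bootstrapped two-state fits. The fitted temperatures were raised by 9.35 °C to agree with UV melts, and four replicates were combined by inverse variance. The underlying data were Cy3 fluorescence images of library hairpins, with annealed Cy3 and quencher oligos, on a sequenced MiSeq flow cell in 50 mM Na-HEPES pH 8.0, 25 mM NaCl, taken in 2.5 °C steps up to 60 °C, normalised to pre-quench Cy3 and to control constructs.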

Data set [2] can be described thus: folding enthalpy; higher = less favourable; fluorescence melt of hairpins on a sequencing array, two-state fit. Particulars: sodium 0.088 M. The procedure, abridged: as §1

Consider GGGGACGAAAGTCCTCCC ((((((....)))..))), for which the Tm in data set [1] was 48.3 °C. In addition, the folding enthalpy in data set [2] was -10.8 kcal/mol.

As to GGGGACGAAAGTCGCCC ((((((....))).))), in data set [1], the Tm is 64.9 °C. Besides, the folding enthalpy in data set [2] was -13.9 kcal/mol.

Turning to GGGGACGAAAGTCTGCCC ((((((....)))..))), the Tm in data set [1] is 44.1 °C. Moreover, the folding enthalpy in data set [2] is -14.4 kcal/mol.

With GGGGACGCGAAAGCGCCC (((..(((....)))))), the Tm in data set [1] is 60 °C. The folding enthalpy in data set [2] is -12.9 kcal/mol.

As to GGGGATGGAAACGTCTCC ((.((.(....).)).)), the Tm in data set [1] amounted to 36.5 °C. Moreover, the folding enthalpy in data set [2] was -26 kcal/mol.

As to GGGGATTCGAAAGAACCC (((..(((....)))))), the Tm in data set [1] is 47.4 °C. In addition, the folding enthalpy in data set [2] is -20.5 kcal/mol.

Consider GGGGCCGAAAGGCGGCCC ((((((....)))..))), for which the Tm in data set [1] turned out to be 68.2 °C. In addition, the folding enthalpy in data set [2] is -15.1 kcal/mol.

Take GGGGCCGCGAAAGCGCCC (((..(((....)))))): in data set [1], the Tm worked out at 66 °C. The folding enthalpy in data set [2] was -11 kcal/mol.

Consider GGGGCCGGAAACAGCCCC (((((.(....).))))), for which the Tm in data set [1] was determined as 57 °C. In addition, in data set [2], the folding enthalpy is -41.3 kcal/mol.

In the case of GGGGCCGGAAACGGCCTC (.(((((....))))).), the Tm in data set [1] was determined as 69.2 °C. In data set [2], the folding enthalpy was -10.4 kcal/mol.

For GGGGCGACGAAAGTCCCC (((..(((....)))))), in data set [1], the Tm is 56 °C. Further, in data set [2], the folding enthalpy is -16.4 kcal/mol.

Regarding GGGGCGGCGAAAGCCCCC (((..(((....)))))), the Tm in data set [1] came to 64 °C. For the same sequence, in data set [2], the folding enthalpy was -16.6 kcal/mol.

As for GGGGCGGGAAACCACCCC ((((.((....)).)))), in data set [1], the Tm turned out to be 55 °C. In addition, the folding enthalpy in data set [2] was -52 kcal/mol.

Take GGGGCTACGAAAGTACCC (((..(((....)))))): in data set [1], the Tm came out at 48 °C. In addition, the folding enthalpy in data set [2] was -22.1 kcal/mol.

Take GGGGCTCCGAAAGGACCC (((..(((....)))))): the Tm in data set [1] was 56.9 °C. For the same sequence, the folding enthalpy in data set [2] is -35.3 kcal/mol.

Consider GGGGCTGCGAAAGCACCC (((..(((....)))))), for which the Tm in data set [1] worked out at 62.5 °C. Moreover, the folding enthalpy in data set [2] is -24.5 kcal/mol.

As to GGGGCTGGAAACAACCCC ((((.((....)).)))), in data set [1], the Tm amounted to 49.2 °C. The folding enthalpy in data set [2] is -41.2 kcal/mol.

Take GGGGCTGGAAACAGCCTC (.(((((....))))).): the Tm in data set [1] was 59.8 °C. Further, in data set [2], the folding enthalpy was -14.4 kcal/mol.

With GGGGCTGGAAACAGCTCC ((.((((....)))).)), the Tm in data set [1] is 57.7 °C. Moreover, the folding enthalpy in data set [2] was -28.5 kcal/mol.

For the sequence GGGGCTGGAAACGGCTCC ((.((.(....).)).)), in data set [1], the Tm stood at 48.6 °C. In data set [2], the folding enthalpy is -38.7 kcal/mol.

GGGGGCGAAAGCCAACCC ((((((....)))..))): in data set [1], the Tm was found to be 52.7 °C. Further, the folding enthalpy in data set [2] was -17.9 kcal/mol.

Turning to GGGGGCGAAAGCCCACCC ((((((....)))..))), in data set [1], the Tm is 57.3 °C. Besides, in data set [2], the folding enthalpy was -10.1 kcal/mol.

For GGGGGCGAAAGCCCGCCC ((((((....)))..))), the Tm in data set [1] came out at 55.6 °C. Moreover, the folding enthalpy in data set [2] was -9.36 kcal/mol.

As to GGGGGCGGAAACGCCTCC ((.((((....)))).)), the Tm in data set [1] is 66.7 °C. Moreover, in data set [2], the folding enthalpy was -24.1 kcal/mol.

As to GGGGGTCGAAAGACGCCC (((.(((....))).))), the Tm in data set [1] was determined as 68.7 °C. Also, the folding enthalpy in data set [2] was -21.5 kcal/mol.

Take GGGGGTGGAAACACCCTC (.(((((....))))).): the Tm in data set [1] amounted to 64.5 °C. Besides, the folding enthalpy in data set [2] is -16.7 kcal/mol.

GGGGGTGGAAACATCCCC ((((.((....)).)))): the Tm in data set [1] stood at 56.8 °C. Moreover, the folding enthalpy in data set [2] was -34.7 kcal/mol.

For GGGGGTGGAAACGCTCCC (((.(.(....).).))), in data set [1], the Tm was 47.1 °C. The folding enthalpy in data set [2] was -25.9 kcal/mol.

As to GGGGTACGAAAGTAGCCC (((.(((....))).))), in data set [1], the Tm is 67.7 °C. For the same sequence, the folding enthalpy in data set [2] was -42.7 kcal/mol.

As for GGGGTAGAAATACCCC ((((((....)))))), the Tm in data set [1] turned out to be 60.4 °C. In addition, the folding enthalpy in data set [2] is -34.9 kcal/mol.

Consider GGGGTAGCGAAAGCTCCC (((..(((....)))))), for which the Tm in data set [1] amounted to 58.4 °C. The folding enthalpy in data set [2] is -23.2 kcal/mol.

In the case of GGGGTAGGAAACTACCCC (((((((....))))))), in data set [1], the Tm is 67.2 °C. Further, the folding enthalpy in data set [2] was -25.7 kcal/mol.

For the sequence GGGGTCGAAAGACGACCC ((((((....)))..))), the Tm in data set [1] was 61.8 °C. Further, in data set [2], the folding enthalpy was -19.6 kcal/mol.

Consider GGGGTCGAAAGACGCCCC ((((((....)))..))), for which, in data set [1], the Tm is 60.2 °C. Moreover, the folding enthalpy in data set [2] is -13 kcal/mol.

Take GGGGTCGAAAGACGGCCC ((((((....)))..))): in data set [1], the Tm stood at 48.9 °C. The folding enthalpy in data set [2] was -22.1 kcal/mol.

In the case of GGGGTCGGAAACGACTCC ((.((((....)))).)), the Tm in data set [1] came out at 59.5 °C. Also, the folding enthalpy in data set [2] is -34.4 kcal/mol.
